Measured values reported in ChEMBL document CHEMBL1221252, “Novel 1H-pyrrolo[2,3-c]pyridines as acid pump antagonists (APAs)” (Bioorg Med Chem Lett, 2010).

Tests used:
[1] = Inhibition of pig gastric H(+)/K(+) ATPase; type: tissue-based, Sus scrofa, Stomach
How it was run: (§1)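 Ion-leaky gastric membrane vesicles enriched in H+/K+-ATPase, prepared from pig stomach. Lyophilized vesicles in 5 mM PIPES/Tris pH 6.1 preincubated 5 min with compound, then buffer with or without K+ added. ATP substrate added, 30 min at 37 °C. Stopped with colorimetric reagent; Pi read at 620 nm. Activity taken as K+-stimulated Pi production (with minus without K+); IC50 from % inhibition by Litchfield–Wilcoxon.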

Sus scrofa [2] = species: Sus scrofa; experiment: Inhibition of pig gastric H(+)/K(+) ATPase at 4 uM; type: tissue-based; details: Stomach; how it was run: as §1
Sus scrofa [3] = species: Sus scrofa; experiment: Inhibition of pig gastric H(+)/K(+) ATPase at 1 uM; type: tissue-based; details: Stomach; how it was run: as §1

## C=CCn1c(C)c(C)c2cc(C(=O)NC3CC3)nc(OCc3ccc(F)cc3)c21
[1]
  IC50: 408 nM

## C=CCn1c(C)c(C)c2ccnc(OCc3ccc(F)cc3)c21
[1]
  IC50: 125 nM

## CCCn1c(C)c(C)c2ccnc(OCc3ccc(F)cc3)c21
[1]
  IC50: 302 nM

## Cc1c(C)n(Cc2ccccc2)c2c(OCc3ccc(F)cc3)nc(C(N)=O)cc12
Sus scrofa [2]
  inhibition: 16.1%

## Cc1c(C)n(CC(C)C)c2c(OCc3ccc(Cl)cc3)nccc12
[1]
  IC50: 205 nM

## Cc1c(C)n(Cc2ccccc2)c2c(OCc3ccc(F)cc3)nc(C(=O)N(C)C)cc12
[1]
  IC50: 28 nM

## Cc1c(C)n(Cc2ccccc2)c2c(OCc3ccc(F)cc3)nc(C(=O)NC3CC3)cc12
[1]
  IC50: 738 nM

## Cc1c(C)n(Cc2ccccc2)c2c(OCc3ccc(F)cc3)nc(C(=O)N3CCOCC3)cc12
[1]
  IC50: 29 nM

## CNC(=O)c1cc2c(C)c(C)n(Cc3ccccc3)c2c(OCc2ccc(F)cc2)n1
Sus scrofa [3]
  inhibition: 39.4%

## Cc1[nH]c2c(OCc3ccc(F)cc3)nccc2c1C
Sus scrofa [2]
  inhibition: 60.3%

## Cc1c(C)n(CC2OCCO2)c2c(OCc3ccc(F)cc3)nccc12
[1]
  IC50: 173 nM

## Cc1c(C)n(CC2CC2)c2c(OCc3ccc(F)cc3)nccc12
[1]
  IC50: 181 nM

## Cc1c(C)n(CC(C)C)c2c(OCc3ccc(F)cc3)nccc12
[1]
  IC50: 196 nM

## Cc1c(C)n(Cc2ccccc2)c2c(OCc3ccc(Cl)cc3)nccc12
[1]
  IC50: 187 nM

## C=CCn1c(C)c(C)c2cc(C(N)=O)nc(OCc3ccc(F)cc3)c21
Sus scrofa [2]
  inhibition: 80.3%

## Cc1[nH]c2c(OCc3ccccc3)nccc2c1C
Sus scrofa [2]
  inhibition: 50.9%

## C=CCn1c(C)c(C)c2cc(C(=O)Nc3ccncc3)nc(OCc3ccc(F)cc3)c21
[1]
  IC50: 735 nM

## Cc1[nH]c2c(OCc3ccccc3F)nccc2c1C
Sus scrofa [2]
  inhibition: 32.1%

## C=CCn1c(C)c(C)c2cc(C(=O)NC)nc(OCc3ccc(F)cc3)c21
Sus scrofa [2]
  inhibition: 78.4%
